Assay results published in ChEMBL document CHEMBL1240360, “TMC278, a next-generation nonnucleoside reverse transcriptase inhibitor (NNRTI), active against wild-type and NNRTI-resistant HIV-1” (Antimicrob Agents Chemother, 2010).

Legend:
[1] = system: Human immunodeficiency virus 1; test: Antiviral activity against Human immunodeficiency virus 1 subtype D isolate 92UG035 infected in human PBMC cells by cell based assay; details: Human immunodeficiency virus 1, subtype D 92UG035, PBMC
[2] = system: Human immunodeficiency virus 1; test: Antiviral activity against Human immunodeficiency virus 1 group M subtype AG assessed as days to viral replication breakthrough at 40 nM by cell based assay; type: functional
[3] = system: Human immunodeficiency virus 1; test: Antiviral activity against Human immunodeficiency virus 1 subtype B isolate JR-CSF infected in human PBMC cells by cell based assay
[4] = system: Human immunodeficiency virus 1; test: Antiviral activity against Human immunodeficiency virus 1 subtype A isolate 92RW020 infected in human PBMC cells by cell based assay; details: Human immunodeficiency virus 1, subtype A isolate 92RW020, PBMC
[5] = system: Human immunodeficiency virus 1; test: Antiviral activity against Human immunodeficiency virus 1 subtype G isolate JV1083 infected in human PBMC cells by cell based assay; details: Human immunodeficiency virus 1, subtype G isolate JV1083, PBMC
[6] = system: Human immunodeficiency virus 1; test: Antiviral activity against Human immunodeficiency virus 1 subtype G isolate RU132 infected in human PBMC cells by cell based assay; details: Human immunodeficiency virus 1, subtype G isolate RU132, PBMC
[7] = system: Human immunodeficiency virus 1; test: Antiviral activity against Human immunodeficiency virus 1 subtype O isolate BCF03 infected in human PBMC cells by cell based assay; details: Human immunodeficiency virus 1, subtype O isolate BCF03, PBMC
[8] = system: Human immunodeficiency virus 1; test: Antiviral activity against Human immunodeficiency virus 1 subtype B isolate 93BR021 infected in human PBMC cells by cell based assay; details: Human immunodeficiency virus 1, subtype B isolate 93BR021, PBMC
[9] = system: Human immunodeficiency virus 1; test: Antiviral activity against Human immunodeficiency virus 1 group M subtype D assessed as days to viral replication breakthrough at 40 nM by cell based assay; type: functional
[10] = system: Human immunodeficiency virus 1; test: Antiviral activity against Human immunodeficiency virus 1 subtype E isolate 93TH073 infected in human PBMC cells by cell based assay; details: Human immunodeficiency virus 1, subtype E 93TH073, PBMC
[11] = system: Human immunodeficiency virus 1; test: Antiviral activity against Human immunodeficiency virus 1 subtype G infected in human MT4 cells assessed as reduction in virus induced cytopathicity; type: functional, organism-based
Procedure, shortened: (§1)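 Recombinant viruses were made by recombining patient-derived HIV-1 RT-PR sequences into an RT-PR-deleted HXB2 proviral clone transfected into MT4 cells. Subtype was assigned from PR/RT sequence by Smith-Waterman alignment to HXB2. MT4 cells (1.5 × 10^5/ml) were infected at MOI 0.01 with serially diluted compound for 5 days at 37°C. Viability was read by MTT and EC50 derived.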

[12] = system: Human immunodeficiency virus 1; test: Antiviral activity against Human immunodeficiency virus 1 group M subtype A1 assessed as days to viral replication breakthrough at 10 nM by cell based assay; type: functional
[13] = system: Human immunodeficiency virus 1; test: Antiviral activity against Human immunodeficiency virus 1 subtype D isolate 92UG001 infected in human PBMC cells by cell based assay; details: Human immunodeficiency virus 1, subtype D isolate 92UG001, PBMC
[14] = system: Human immunodeficiency virus 1; test: Antiviral activity against Human immunodeficiency virus 1 group M subtype F1 assessed as days to viral replication breakthrough at 200 nM by cell based assay; type: functional
[15] = system: Human immunodeficiency virus 1; test: Antiviral activity against Human immunodeficiency virus 1 group M subtype H assessed as days to viral replication breakthrough at 40 nM by cell based assay; type: functional
[16] = system: Human immunodeficiency virus 1; test: Antiviral activity against Human immunodeficiency virus 1 subtype C infected in human MT4 cells assessed as reduction in virus induced cytopathicity; type: functional, organism-based; procedure, shortened: as §1
[17] = system: Human immunodeficiency virus 1; test: Antiviral activity against Human immunodeficiency virus 1 subtype A isolate 92UG029 infected in human PBMC cells by cell based assay; details: Human immunodeficiency virus 1, subtype A isolate 92UG029, PBMC
[18] = system: Human immunodeficiency virus 1; test: Antiviral activity against Human immunodeficiency virus 1 group M subtype BG assessed as days to viral replication breakthrough at 200 nM by cell based assay; type: functional
[19] = system: Human immunodeficiency virus 1; test: Antiviral activity against Human immunodeficiency virus 1 subtype D isolate 92UG024 infected in human PBMC cells by cell based assay; details: Human immunodeficiency virus 1, subtype D 92UG024, PBMC
[20] = system: Human immunodeficiency virus 1; test: Antiviral activity against Human immunodeficiency virus 1 group M subtype B assessed as days to viral replication breakthrough at 10 nM by cell based assay; type: functional
[21] = system: Human immunodeficiency virus 1; test: Antiviral activity against Human immunodeficiency virus 1 subtype O isolate BCF02 infected in human PBMC cells by cell based assay; details: Human immunodeficiency virus 1, subtype O isolate BCF02, PBMC
[22] = system: Human immunodeficiency virus 1; test: Antiviral activity against Human immunodeficiency virus 1 group M subtype A1 assessed as days to viral replication breakthrough at 200 nM by cell based assay; type: functional
[23] = system: Human immunodeficiency virus 1; test: Antiviral activity against Human immunodeficiency virus 1 group M subtype G assessed as days to viral replication breakthrough at 200 nM by cell based assay; type: functional
[24] = system: Human immunodeficiency virus 1; test: Antiviral activity against Human immunodeficiency virus 1 subtype F isolate 93BR020 infected in human PBMC cells by cell based assay; details: Human immunodeficiency virus 1, subtype F isolate 93BR020, PBMC
[25] = system: Human immunodeficiency virus 1; test: Antiviral activity against Human immunodeficiency virus 1 subtype O misolate BCF01 infected in human PBMC cells by cell based assay; details: Human immunodeficiency virus 1, subtype O isolate BCF01, PBMC
[26] = system: Human immunodeficiency virus 2; test: Antiviral activity against Human immunodeficiency virus 2 ROD infected in human MT4 cells assessed as reduction in virus induced cytopathicity; type: functional, organism-based; details: Human immunodeficiency virus 2, ISOLATE ROD
Procedure, shortened: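 MT4 cells (1.5 × 10^5/ml) infected with HIV (MOI 0.01) were added to serial compound dilutions and incubated 5 days at 37°C in 5% CO2. Protection from virus-induced cell death was read by MTT tetrazolium colorimetry, giving an EC50 in micromolar.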

[27] = system: Human immunodeficiency virus 1; test: Antiviral activity against Human immunodeficiency virus 1 group M subtype B assessed as days viral replication at 200 nM by cell based assay; type: functional
[28] = system: Human immunodeficiency virus 1; test: Antiviral activity against Human immunodeficiency virus 1 subtype A isolate 92UG037 infected in human PBMC cells by cell based assay; details: Human immunodeficiency virus 1, subtype A isolate 92UG037, PBMC
[29] = system: Human immunodeficiency virus 1; test: Antiviral activity against Human immunodeficiency virus 1 subtype C isolate 93IN101 infected in human PBMC cells by cell based assay; details: Human immunodeficiency virus 1, subtype C isolate 93IN101, PBMC
[30] = system: Human immunodeficiency virus 1; test: Antiviral activity against Human immunodeficiency virus 1 subtype A1 infected in human MT4 cells assessed as reduction in virus induced cytopathicity; type: functional, organism-based; details: Human immunodeficiency virus 1, subtype A1, MT4; procedure, shortened: as §1
[31] = system: Human immunodeficiency virus 1; test: Antiviral activity against Human immunodeficiency virus 1 subtype E isolate CMU08 infected in human PBMC cells by cell based assay; details: Human immunodeficiency virus 1, subtype E isolate CMU08, PBMC
[32] = system: Human immunodeficiency virus 1; test: Antiviral activity against Human immunodeficiency virus 1 subtype F1 infected in human MT4 cells assessed as reduction in virus induced cytopathicity; type: functional, organism-based; details: Human immunodeficiency virus 1, subtype F1, MT4; procedure, shortened: as §1
[33] = system: Human immunodeficiency virus 1; test: Antiviral activity against Human immunodeficiency virus 1 subtype AE infected in human MT4 cells assessed as reduction in virus induced cytopathicity; type: functional, organism-based; procedure, shortened: as §1

Which EC50 [1] does the source give for `Cc1cc(/C=C/C#N)cc(C)c1Nc1ccnc(Nc2ccc(C#N)cc2)n1` [RILPIVIRINE] here?
Its EC50 is 0.07 nM.

And the Activity [2]?
The Activity was greater than 31 days.

And the EC50 [3]?
The EC50 was 0.51 nM.

What about the EC50 [4] of the same molecule?
The EC50 was 0.07 nM.

And the EC50 [5]?
Its EC50 is 0.26 nM.

What about the EC50 [6] of the same molecule?
Its EC50 is 0.51 nM.

What about the EC50 [7] of the same molecule?
The EC50 was 8.45 nM.

And the EC50 [8]?
The EC50 was 0.23 nM.

What about the Activity [9] of the same molecule?
Its Activity is greater than 31 days.

What about the EC50 [10] of the same molecule?
Its EC50 is 0.07 nM.

What about the EC50 [11] of the same molecule?
The EC50 was 0.14 nM.

What about the Activity [12] of the same molecule?
The Activity was 10 days.

And the EC50 [13]?
Its EC50 is 0.26 nM.

What about the Activity [14] of the same molecule?
Its Activity is greater than 31 days.

And the Activity [15]?
Its Activity is greater than 31 days.

What about the EC50 [16] of the same molecule?
The EC50 was 0.3 nM.

And the EC50 [17]?
Its EC50 is 0.44 nM.

And the Activity [18]?
Its Activity is greater than 31 days.

And the EC50 [19]?
Its EC50 is 0.38 nM.

What about the Activity [20] of the same molecule?
The Activity was 7 days.

What about the EC50 [21] of the same molecule?
The EC50 was 2.88 nM.

And the Activity [22]?
The Activity was greater than 31 days.

What about the Activity [23] of the same molecule?
The Activity was greater than 31 days.

And the EC50 [24]?
The EC50 was 0.16 nM.

What about the EC50 [25] of the same molecule?
Its EC50 is 3.13 nM.

And the EC50 [26]?
Its EC50 is 5220 nM.

And the Activity [27]?
Its Activity is greater than 31 days.

And the EC50 [28]?
Its EC50 is 0.24 nM.

And the EC50 [29]?
The EC50 was 0.53 nM.

What about the EC50 [30] of the same molecule?
The EC50 was 0.44 nM.

And the EC50 [31]?
Its EC50 is 1.01 nM.

And the EC50 [32]?
Its EC50 is 0.21 nM.

And the EC50 [33]?
The EC50 was 0.21 nM.
